Non-standard residues stand in square brackets, D forms with d. Residues, ends and D or L forms follow the SMILES beside them. *: point of attachment. Propyl(2R-PamO,3-PamO) = CCCCCCCCCCCCCCCC(=O)OC[C@H](C*)OC(=O)CCCCCCCCCCCCCCC; X1 = CC(=O)NCCCOCCOCCOCCCNC(=O)COCC(=O)*; Palmitoyl = CCCCCCCCCCCCCCCC(=O)*
How the values were obtained:
Mus musculus [1] = species on record: Mus musculus; assay: Toxicity in Trp1455/9M peptide immunized C57BL/6 mouse at 50 ug measured after 34 of immunization; format: organism-based; details: in vivo
Mus musculus [2] = species on record: Mus musculus; assay: Immunomodulatory activity in Trp1455/9M peptide immunized C57BL/6 mouse assessed as Trp1455/9M specific CD8+ T cells in blood at 50 ug using Trp1455/9M/ H-2Db staining measured after 7 of immunization by FACS analysis; format: functional, T-cell
Outline: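 C57BL/6 mice, 6-8 weeks old, immunized i.v. (200 μL) with a mixture of 100 μg Trp1_455/9M peptide, 50 μg anti-CD40 antibody (FGK45.5) and 50 μg TLR2 agonist. Submandibular blood taken, red cells lysed with ammonium chloride, stained 40 min on ice with CD8a, Trp1_455/9M/H-2Db tetramer and anti-MHC class II. Tetramer+ % of CD8+ cells read by flow cytometry; three mice per group.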

Toll-like receptor 2 [3] = target: T1, Toll-like receptor 2 (Homo sapiens, UniProt O60603); assay: Agonist activity at human TLR2 expressed in HEK293 cells assessed as induction of NF-kappaB signaling after 24 hrs by luminescence based luciferase reporter gene assay; format: functional, cell-based
T1 sequence (O60603 whole entry): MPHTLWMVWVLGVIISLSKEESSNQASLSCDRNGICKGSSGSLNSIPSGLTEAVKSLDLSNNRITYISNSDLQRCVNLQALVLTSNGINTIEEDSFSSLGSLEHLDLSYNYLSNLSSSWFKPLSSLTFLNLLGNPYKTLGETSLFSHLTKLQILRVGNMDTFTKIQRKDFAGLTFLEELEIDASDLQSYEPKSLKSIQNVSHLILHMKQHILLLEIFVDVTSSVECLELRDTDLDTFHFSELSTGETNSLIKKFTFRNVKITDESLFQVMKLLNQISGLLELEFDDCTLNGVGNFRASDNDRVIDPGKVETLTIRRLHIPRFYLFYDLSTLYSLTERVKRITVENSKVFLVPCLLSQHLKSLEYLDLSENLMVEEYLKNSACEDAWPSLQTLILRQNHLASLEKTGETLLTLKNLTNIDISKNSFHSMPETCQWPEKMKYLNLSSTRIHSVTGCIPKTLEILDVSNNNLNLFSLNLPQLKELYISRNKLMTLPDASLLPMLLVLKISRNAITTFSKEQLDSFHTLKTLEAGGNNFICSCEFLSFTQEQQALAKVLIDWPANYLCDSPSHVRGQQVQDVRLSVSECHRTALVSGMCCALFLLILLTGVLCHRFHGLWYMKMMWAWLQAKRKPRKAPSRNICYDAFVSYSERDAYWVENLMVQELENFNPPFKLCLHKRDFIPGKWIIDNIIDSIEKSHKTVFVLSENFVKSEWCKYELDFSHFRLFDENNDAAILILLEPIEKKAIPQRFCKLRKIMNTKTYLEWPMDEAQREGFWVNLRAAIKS

Toll-like receptor 2 [4] = target: T1, Toll-like receptor 2; assay: Agonist activity at human TLR2 expressed in HEK293 cells assessed as induction of NF-kappaB signaling after 24 hrs by luminescence based luciferase reporter gene assay relative to 10 ug/mL of SAA; format: functional, cell-based
Outline: (§1)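 HEK-293/hTLR2 reporter cells transiently transfected with NF-κB-luciferase plasmid pNifty-Luc, stimulated 24 h with test compound at 1 μg/mL; luciferin-induced luminescence read. Fold enhancement taken versus serum amyloid A at 1 μg/mL or 10 μg/mL; n = 4.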

Mus musculus [5] = species on record: Mus musculus; assay: Immunomodulatory activity in Trp1455/9M peptide immunized C57BL/6 mouse assessed as Trp1455/9M specific CD8+ T cells in blood at 50 ug using Trp1455/9M/ H-2Db staining measured after 34 of immunization by FACS analysis; format: functional, T-cell
Outline: (§2)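 C57BL/6 mice, 6-8 weeks, immunized iv with 100 μg Trp1 455/9M peptide, 50 μg anti-CD40 antibody and 50 μg TLR2 agonist in 200 μL. Submandibular blood on days 7, 21, 34, red cells lysed, stained 40 min on ice with CD8a antibody, Trp1 455/9M/H-2Db tetramer and anti-MHC II; % tetramer-positive CD8+ cells by flow cytometry; three mice per group, mean and SD.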

Toll-like receptor 2 [6] = target: T1, Toll-like receptor 2; assay: Displacement of Eu-DTPA from human TLR2 expressed in HEK293 cells after 1 hr; format: cell-based
Outline: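 Live-cell europium TRF competition binding in HEK-293/hTLR2 (poly-D-lysine plates) or SU.86.86 cells grown 2 days to ~80% confluence. Unlabeled ligand 1 μM to 0.01 nM plus 90 nM Eu-DTPA-labeled tracer, 1 h at 37°C; three washes, enhancement solution 30 min at 37°C, read at 340 nm excitation/615 nm emission with time delay.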

Mus musculus [7] = species on record: Mus musculus; assay: Immunomodulatory activity in Trp1455/9M peptide immunized C57BL/6 mouse assessed as Trp1455/9M specific CD8+ T cells in blood at 50 ug using Trp1455/9M/ H-2Db staining measured after 21 of immunization by FACS analysis; format: functional, T-cell; outline: as §2
Toll-like receptor 2 [8] = target: T1, Toll-like receptor 2; assay: Agonist activity at human TLR2 expressed in HEK293 cells assessed as induction of NF-kappaB signaling after 24 hrs by luminescence based luciferase reporter gene assay relative to 1 ug/mL of SAA; format: functional, cell-based; outline: as §1

| Structure (SMILES) | fold change (FC) (Toll-like receptor 2 [4]) | fold change (FC) (Toll-like receptor 2 [8]) | Activity (Mus musculus [1]) | Activity (Mus musculus [2]) [%] | EC50 (Toll-like receptor 2 [3]) [nM] | Activity (Mus musculus [5]) [%] | Ki (Toll-like receptor 2 [6]) [nM] | Activity (Mus musculus [7]) [%] |
| --- | --- | --- | --- | --- | --- | --- | --- | --- |
| CCCCCCCCCCCCCCCC(=O)OC[C@H](CSC[C@H](NC(=O)COCC(=O)NCCCOCCOCCOCCCNC(C)=O)C(=O)NCC(=O)N[C@H](CO)C(=O)NCCCOCCOCCOCCCNC(=O)COCC(N)=O)OC(=O)CCCCCCCCCCCCCCC | 5.2 | 14 | Non-toxic | 49.6 | 20 | 6.63 | 25 | 14.6 |
| CCCCCCCCCCCCCCCC(=O)OC[C@H](CSC[C@H](N)C(=O)N[C@@H](CO)C(=O)N[C@@H](CCCCN)C(=O)N[C@@H](CCCCN)C(=O)N[C@@H](CCCCN)C(=O)N[C@@H](CCCCN)C(=O)O)OC(=O)CCCCCCCCCCCCCCC (H-C(Propyl(2R-PamO,3-PamO))SKKKK-OH) | – | – | Non-toxic | 56.6 | 3.7 | 11.3 | – | 18.4 |
| CCCCCCCCCCCCCCCC(=O)N[C@@H](CSC[C@@H](COC(=O)CCCCCCCCCCCCCCC)OC(=O)CCCCCCCCCCCCCCC)C(=O)N[C@@H](CO)C(=O)N[C@@H](CCCCN)C(=O)N[C@@H](CCCCN)C(=O)N[C@@H](CCCCN)C(=O)N[C@@H](CCCCN)C(=O)O (Palmitoyl-C(Propyl(2R-PamO,3-PamO))SKKKK-OH) | – | – | Non-toxic | – | 23 | 10.2 | – | 16.8 |

Second part, led by results:

| fold change (FC) (Toll-like receptor 2 [4]) | fold change (FC) (Toll-like receptor 2 [8]) | Structure (SMILES) | Activity (Mus musculus [1]) | Activity (Mus musculus [2]) [%] | EC50 (Toll-like receptor 2 [3]) [nM] | Activity (Mus musculus [5]) [%] | Ki (Toll-like receptor 2 [6]) [nM] | Activity (Mus musculus [7]) [%] |
| --- | --- | --- | --- | --- | --- | --- | --- | --- |
| 4.8 | 13 | CCCCCCCCCCCCCCCC(=O)OC[C@H](CSC[C@H](NC(=O)COCC(=O)NCCCOCCOCCOCCCNC(C)=O)C(=O)NCC(=O)N[C@@H](CO)C(=O)N[C@@H](CCC(N)=O)C(=O)N[C@@H](CC(N)=O)C(=O)N[C@@H](CC(C)C)C(=O)N[C@@H](C)C(=O)N[C@@H](CO)C(=O)N[C@@H](CC(C)C)C(=O)N[C@@H](CCC(=O)O)C(=O)N[C@@H](CCC(=O)O)C(N)=O)OC(=O)CCCCCCCCCCCCCCC (X1-C(Propyl(2R-PamO,3-PamO))GSQNLASLEE-NH2) | – | – | – | – | – | – |
| 4.2 | 11 | CCCCCCCCCCCCCCCC(=O)OC[C@H](CSC[C@H](NC(=O)COCC(=O)NCCCOCCOCCOCCCNC(C)=O)C(=O)N[C@H](CO)C(=O)N[C@H](CCCNC(=N)N)C(=O)N[C@H](Cc1ccccc1)C(=O)N[C@H](CC(=O)O)C(=O)N[C@H](CCC(=O)O)C(=O)N[C@H](CC(=O)O)C(=O)N[C@H](CC(=O)O)C(=O)N[C@H](CC(C)C)C(=O)N[C@H](CCC(=O)O)C(N)=O)OC(=O)CCCCCCCCCCCCCCC (X1-C(Propyl(2R-PamO,3-PamO))[dS][dR][dF][dD][dE][dD][dD][dL][dE]-NH2) | – | – | – | – | – | – |
